Data as given in ChEMBL document CHEMBL2346589, “Fragment-based drug discovery of 2-thiazolidinones as inhibitors of the histone reader BRD4 bromodomain” (J Med Chem, 2013).

Biological target: T1, Bromodomain-containing protein 4 (Homo sapiens, UniProt O60885)
Assay: Inhibition of bromodomain BRD4-mediated c-myc mRNA expression in human HT-29 cells at 10 uM after 24 hrs by RT-qPCR analysis relative to control
Type: cell-based
Conditions: not given
In short: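 HT-29 cells (McCoy's 5A, 10% FBS, 37 °C, 5% CO2) seeded in six-well plates overnight, then exposed 24 h to compound at 10 μM final (DMSO stock diluted in saline). Total RNA extracted with Trizol, reverse-transcribed, and quantified by RT-qPCR. c-myc levels normalised to β-actin and expressed relative to untreated control. Three independent experiments, mean ± SD.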

Nc1cc(NS(=O)(=O)c2cccs2)cc(-c2csc(=O)[nH]2)c1 and Cc1noc(C)c1-c1ccccc1 cannot be ordered by inhibition: > 50% for the first, > 50% for the second.

Test system: HT-29
Assay: Growth inhibition of human HT-29 cells after 72 hrs by sulforhodamine B assay
Type: functional
Conditions: HT-29, 72 h
In short: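 HT-29 cells in McCoy's 5A with 10% FBS at 37 °C, 5% CO2. DMSO stocks (0.01 mol/L) diluted in normal saline. Graded concentrations applied in triplicate for 72 h, then SRB staining with A560 read-out. Inhibition rate from A560 treated/control. GI50 from four independent experiments, mean ± SD.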

O=c1[nH]c(-c2cccc(NS(=O)(=O)c3ccc(F)cc3)c2)cs1 and Nc1cc(NS(=O)(=O)c2cccs2)cc(-c2csc(=O)[nH]2)c1 are within 1.5-fold of each other in GI50: 47.8 µM for the first, 37.3 µM for the second.

First: Cc1noc(C)c1-c1ccccc1
Second: O=C(Nc1cc(-c2csc(=O)[nH]2)ccc1NS(=O)(=O)c1cccs1)C1CCCC1
The GI50 of the first is 2.8-fold lower: 22.5 µM for the first, 63.6 µM for the second.

Biological target: CYP2C19 (Homo sapiens, UniProt P33261)
Sequence (P33261 whole entry): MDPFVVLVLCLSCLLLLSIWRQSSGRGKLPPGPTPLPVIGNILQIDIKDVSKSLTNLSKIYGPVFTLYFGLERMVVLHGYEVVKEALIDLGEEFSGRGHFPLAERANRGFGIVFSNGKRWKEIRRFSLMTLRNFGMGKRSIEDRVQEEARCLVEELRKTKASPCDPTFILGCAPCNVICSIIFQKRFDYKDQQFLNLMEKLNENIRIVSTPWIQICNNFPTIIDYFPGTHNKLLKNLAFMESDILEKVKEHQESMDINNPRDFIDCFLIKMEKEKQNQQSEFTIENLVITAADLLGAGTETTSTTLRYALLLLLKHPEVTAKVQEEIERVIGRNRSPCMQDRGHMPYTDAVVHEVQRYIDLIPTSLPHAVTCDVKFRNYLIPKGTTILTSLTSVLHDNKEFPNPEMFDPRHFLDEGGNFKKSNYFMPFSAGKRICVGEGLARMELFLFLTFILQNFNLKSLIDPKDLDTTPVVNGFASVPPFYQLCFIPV
Assay: Inhibition of CYP2C19 (unknown origin)-mediated mephenytoin metabolite conversion at 10 uM after 20 mins relative to control
Type: ADME
Conditions: probe mephenytoin
In short: (§1)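 Human liver microsomes at 0.2 mg/mL in 100 mM phosphate pH 7.4 with 1 mM NADPH. Probe cocktail: midazolam 10 μM, dextromethorphan 10 μM, diclofenac 20 μM, phenacetin 100 μM, mephenytoin 100 μM. Test compound at 10 μM; PBS as negative control. 5 min preincubation at 37 °C, then 20 min reaction started with an NADPH-generating system. Metabolite formation expressed relative to PBS.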

Compared with O=C(Nc1cc(NS(=O)(=O)c2cccs2)cc(-c2csc(=O)[nH]2)c1)c1cccs1, O=c1[nH]c(-c2cccc(NS(=O)(=O)c3cccs3)c2)cs1 is lower in inhibition at 20 min, 10 µM: 39% for the first, 36% for the second.

Biological target: T2, CYP1A2 (Homo sapiens, UniProt P05177)
T2 sequence (P05177 whole entry): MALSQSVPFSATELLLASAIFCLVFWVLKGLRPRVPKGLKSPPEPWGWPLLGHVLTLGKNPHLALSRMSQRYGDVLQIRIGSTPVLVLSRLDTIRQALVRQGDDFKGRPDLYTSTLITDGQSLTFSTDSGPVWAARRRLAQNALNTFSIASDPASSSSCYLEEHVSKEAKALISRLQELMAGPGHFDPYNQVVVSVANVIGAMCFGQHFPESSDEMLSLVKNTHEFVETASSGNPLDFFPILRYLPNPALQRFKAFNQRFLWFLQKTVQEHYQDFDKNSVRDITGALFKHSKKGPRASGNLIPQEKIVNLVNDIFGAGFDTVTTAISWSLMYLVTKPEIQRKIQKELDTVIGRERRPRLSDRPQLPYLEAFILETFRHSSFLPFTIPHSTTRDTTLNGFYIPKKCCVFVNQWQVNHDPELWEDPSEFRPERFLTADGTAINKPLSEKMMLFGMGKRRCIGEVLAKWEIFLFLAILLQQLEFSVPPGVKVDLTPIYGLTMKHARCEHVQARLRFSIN
Assay: Inhibition of CYP1A2 (unknown origin)-mediated phenacetin metabolite conversion at 10 uM after 20 mins relative to control
Type: ADME
Conditions: probe phenacetin
In short: as §1

Compared with O=C(Nc1cc(NS(=O)(=O)c2cccs2)cc(-c2csc(=O)[nH]2)c1)c1cccs1, O=c1[nH]c(-c2cccc(NS(=O)(=O)c3cccs3)c2)cs1 is lower in inhibition at 20 min, 10 µM: 29% for the first, 16% for the second.

Biological target: CYP2C9 (Homo sapiens, UniProt P11712)
Sequence (P11712 whole entry): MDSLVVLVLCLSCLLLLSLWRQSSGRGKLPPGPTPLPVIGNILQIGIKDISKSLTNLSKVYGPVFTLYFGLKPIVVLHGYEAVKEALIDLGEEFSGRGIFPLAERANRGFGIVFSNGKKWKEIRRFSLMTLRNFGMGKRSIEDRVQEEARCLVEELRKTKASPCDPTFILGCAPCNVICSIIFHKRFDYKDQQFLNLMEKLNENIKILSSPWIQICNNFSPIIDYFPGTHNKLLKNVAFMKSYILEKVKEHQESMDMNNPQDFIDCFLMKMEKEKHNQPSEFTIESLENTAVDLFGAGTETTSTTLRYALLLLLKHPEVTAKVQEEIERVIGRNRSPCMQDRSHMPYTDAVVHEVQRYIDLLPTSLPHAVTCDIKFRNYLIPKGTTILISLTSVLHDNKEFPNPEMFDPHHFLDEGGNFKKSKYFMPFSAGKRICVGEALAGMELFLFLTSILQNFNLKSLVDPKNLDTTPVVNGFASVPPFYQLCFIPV
Assay: Inhibition of CYP2C9 (unknown origin)-mediated diclofenac metabolite conversion at 10 uM after 20 mins relative to control
Type: ADME
Conditions: probe diclofenac
In short: as §1

First: O=C(Nc1cc(NS(=O)(=O)c2cccs2)cc(-c2csc(=O)[nH]2)c1)c1cccs1
Second: O=c1[nH]c(-c2cccc(NS(=O)(=O)c3cccs3)c2)cs1
The inhibition at 20 min, 10 µM of the first is higher: 41% for the first, 34% for the second.

Biological target: CYP2D6 (Homo sapiens, UniProt P10635)
Sequence (P10635 whole entry): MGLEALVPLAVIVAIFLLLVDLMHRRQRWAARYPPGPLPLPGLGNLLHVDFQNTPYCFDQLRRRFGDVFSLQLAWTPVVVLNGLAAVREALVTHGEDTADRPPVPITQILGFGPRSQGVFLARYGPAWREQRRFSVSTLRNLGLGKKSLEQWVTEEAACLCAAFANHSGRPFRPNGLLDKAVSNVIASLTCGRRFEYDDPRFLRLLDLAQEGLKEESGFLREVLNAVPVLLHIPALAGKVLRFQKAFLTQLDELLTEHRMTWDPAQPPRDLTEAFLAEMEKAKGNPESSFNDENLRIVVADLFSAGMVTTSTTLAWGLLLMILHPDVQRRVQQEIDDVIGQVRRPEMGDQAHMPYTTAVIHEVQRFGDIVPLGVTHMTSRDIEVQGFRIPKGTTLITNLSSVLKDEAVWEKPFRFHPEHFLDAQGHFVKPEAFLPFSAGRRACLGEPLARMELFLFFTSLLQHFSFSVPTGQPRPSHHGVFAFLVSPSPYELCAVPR
Assay: Inhibition of CYP2D6 (unknown origin)-mediated dextromethorphan metabolite conversion at 10 uM after 20 mins relative to control
Type: ADME
Conditions: probe dextromethorphan
In short: as §1

Compared with O=C(Nc1cc(NS(=O)(=O)c2cccs2)cc(-c2csc(=O)[nH]2)c1)c1cccs1, O=c1[nH]c(-c2cccc(NS(=O)(=O)c3cccs3)c2)cs1 is higher in inhibition at 20 min, 10 µM: 20% for the first, 22% for the second.

Biological target: CYP3A4 (Homo sapiens, UniProt P08684)
Sequence (P08684 whole entry): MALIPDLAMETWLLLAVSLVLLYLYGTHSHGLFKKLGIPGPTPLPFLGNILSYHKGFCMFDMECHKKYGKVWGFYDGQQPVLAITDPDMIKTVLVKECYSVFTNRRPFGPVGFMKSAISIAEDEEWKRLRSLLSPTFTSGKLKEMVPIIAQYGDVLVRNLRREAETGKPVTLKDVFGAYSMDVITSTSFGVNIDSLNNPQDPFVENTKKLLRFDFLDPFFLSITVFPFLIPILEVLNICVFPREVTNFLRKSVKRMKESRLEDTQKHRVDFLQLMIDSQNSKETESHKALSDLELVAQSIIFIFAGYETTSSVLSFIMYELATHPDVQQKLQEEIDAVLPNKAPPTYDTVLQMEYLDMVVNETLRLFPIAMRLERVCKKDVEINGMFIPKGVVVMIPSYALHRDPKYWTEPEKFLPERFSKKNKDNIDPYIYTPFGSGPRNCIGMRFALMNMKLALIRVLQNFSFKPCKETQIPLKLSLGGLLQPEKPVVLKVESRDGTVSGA
Assay: Inhibition of CYP3A4 (unknown origin)-mediated midazolam metabolite conversion at 10 uM after 20 mins relative to control
Type: ADME
Conditions: probe midazolam
In short: as §1

Compared with O=C(Nc1cc(NS(=O)(=O)c2cccs2)cc(-c2csc(=O)[nH]2)c1)c1cccs1, O=c1[nH]c(-c2cccc(NS(=O)(=O)c3cccs3)c2)cs1 is higher in inhibition at 20 min, 10 µM: 8% for the first, 17% for the second.

Test system: not listed separately
Assay: Intrinsic clearance in mouse liver microsomes at 1 uM after 5 mins by LC/MS/MS analysis
Type: ADME, Microsome
Conditions: read-out: CLH

Compared with O=C(Nc1cc(NS(=O)(=O)c2cccs2)cc(-c2csc(=O)[nH]2)c1)c1cccs1, O=c1[nH]c(-c2cccc(NS(=O)(=O)c3cccs3)c2)cs1 is 2.3-fold higher in microsomal CLint at 1 µM: 52 µL/min/mg for the first, 120 µL/min/mg for the second.

Test system: not listed separately
Assay: Intrinsic clearance in human liver microsomes at 1 uM after 5 mins by LC/MS/MS analysis
Type: ADME, Microsome
Conditions: read-out: CLH
In short: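 Liver microsomes at 0.5 mg/mL with 1 μM compound in 0.1 M phosphate pH 7.4, 1 mM EDTA, 5 mM MgCl2. Preincubated 5 min at 37 °C, then started with 1 mM NADPH. Sampled at 0, 5, 10 and 30 min, quenched with cold acetonitrile. Parent remaining measured by LC/MS/MS.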

O=C(Nc1cc(NS(=O)(=O)c2cccs2)cc(-c2csc(=O)[nH]2)c1)c1cccs1 and O=c1[nH]c(-c2cccc(NS(=O)(=O)c3cccs3)c2)cs1 are within 1.5-fold of each other in microsomal CLint at 1 µM: 18 µL/min/mg for the first, 24 µL/min/mg for the second.

Biological target: T1, Bromodomain-containing protein 4
Assay: Displacement of FITC-labeled (+)-JQ1 from bromodomain BRD4(1) (unknown origin) expressed in Escherichia coli BL21(DE3) at 50 uM after 4 hrs by fluorescence anisotropy assay relative to control
Conditions: not given
In short: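 Same BRD4(1) fluorescence anisotropy competition set-up: 45 nM protein, 5 nM FITC-(+)-JQ1 tracer, HEPES pH 7.4/CHAPS buffer, 4 h in the dark at room temperature, ex 485/em 530 nm. Single ligand concentration of 50 μM, reported as percent inhibition.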

First: O=c1[nH]c(-c2ccc(NS(=O)(=O)c3cccs3)cc2)cs1
Second: O=c1[nH]c(-c2cccc(NS(=O)(=O)c3cccc4cccnc34)c2)cs1
The inhibition of the first is lower: 38.6% for the first, 45.7% for the second.

First: O=C(Cc1ccccc1)Nc1cccc(-c2csc(=O)[nH]2)c1
Second: O=C(Nc1cc(-c2csc(=O)[nH]2)ccc1NS(=O)(=O)Cc1ccccc1)C1CCCC1
The inhibition of the first is higher: 45.6% for the first, 20.2% for the second.

Biological target: T1, Bromodomain-containing protein 4
Assay: Displacement of FITC-labeled (+)-JQ1 from bromodomain BRD4(1) (unknown origin) expressed in Escherichia coli BL21(DE3) after 4 hrs by fluorescence anisotropy assay
Conditions: not given
In short: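 BRD4(1), His6-tagged, expressed in E. coli BL21(DE3) codon plus RIL, Ni-NTA purified, tag removed with TEV, then gel filtration. Varied compound concentrations, DMSO 5‰ final. 4 h equilibration in the dark at room temperature. IC50 from two independent experiments.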

O=c1[nH]c(-c2cccc(NS(=O)(=O)c3ccc(F)cc3)c2)cs1 and COc1ccc(S(=O)(=O)Nc2cccc(-c3csc(=O)[nH]3)c2)cc1 are within 1.5-fold of each other in IC50: 3.7 µM for the first, 4.4 µM for the second.

First: O=c1[nH]c(-c2cccc(Cl)c2)cs1
Second: Nc1cccc(-c2csc(=O)[nH]2)c1
The IC50 of the first is 1.8-fold lower: 24 µM for the first, 42 µM for the second. The first is the more potent here.

O=C(Cc1ccccc1)Nc1cc(-c2csc(=O)[nH]2)ccc1NS(=O)(=O)c1cccs1 and O=C(CCc1ccccc1)Nc1cc(-c2csc(=O)[nH]2)ccc1NS(=O)(=O)c1cccs1 are within 1.5-fold of each other in IC50: 3.5 µM for the first, 2.6 µM for the second.

Going from O=c1[nH]c(-c2cccc(NCCc3ccccc3)c2)cs1 to O=c1[nH]c(-c2cccc(NS(=O)(=O)Cc3ccccc3)c2)cs1, the IC50 falls from 22.8 µM to 4.1 µM (5.6-fold).

O=c1[nH]c(-c2ccc(NS(=O)(=O)c3cccs3)c(O)c2)cs1 and CCCC(=O)Nc1cc(-c2csc(=O)[nH]2)ccc1NS(=O)(=O)c1cccs1 are within 1.5-fold of each other in IC50: 3.3 µM for the first, 2.4 µM for the second.

Compared with Nc1cc(NS(=O)(=O)c2cccs2)cc(-c2csc(=O)[nH]2)c1, O=c1[nH]c(-c2cccc(NS(=O)(=O)c3cccs3)c2)cs1 is 1.6-fold higher in IC50: 2.6 µM for the first, 4.1 µM for the second. The first is the more potent here.

First: Cc1noc(C)c1-c1ccccc1
Second: Nc1ccc(-c2csc(=O)[nH]2)cc1
The IC50 of the first is 64-fold lower: 0.8 µM for the first, 51 µM for the second.

First: O=c1[nH]c(-c2cccc(NS(=O)(=O)c3cccnc3)c2)cs1
Second: O=C(CCc1ccccc1)Nc1cc(NS(=O)(=O)c2cccs2)cc(-c2csc(=O)[nH]2)c1
The IC50 of the first is 18-fold higher: 10 µM for the first, 0.57 µM for the second.

First: O=C(CCC1CCCCC1)Nc1cc(NS(=O)(=O)c2cccs2)cc(-c2csc(=O)[nH]2)c1
Second: CCCC(=O)Nc1cc(NS(=O)(=O)c2cccs2)cc(-c2csc(=O)[nH]2)c1
The IC50 of the first is 2.8-fold higher: 2.2 µM for the first, 0.79 µM for the second. The second is the more potent here.

Going from O=C(Nc1cc(-c2csc(=O)[nH]2)ccc1NS(=O)(=O)c1cccs1)C1CCCC1 to Nc1ccc(-c2csc(=O)[nH]2)cc1O, the IC50 rises from 2.5 µM to 23.8 µM (9.5-fold).

In the case of Nc1cc(N)cc(-c2csc(=O)[nH]2)c1, the IC50 is reported as 50.7 µM.
